In article PMC5758876 (Nucleic Acids Research, 2017):
One block for each molecule: values may come before it.

Assays:
Δcid12 = assay: Drug sensitivity serial dilution; format: cell-based, fission yeast Schizosaccharomyces pombe; details: 0 and 6 mM HU, 10-fold serial dilution
Outline: (§1)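 Deletion strains were cultured overnight to mid-log phase in YEA broth (3% glucose, 0.5% yeast extract, 75 mg/l adenine) and set to 1 × 10^7 cells/ml. Each culture went through five ten-fold serial dilution steps, and 3 μl spots were placed on HU-containing plates to assess growth.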

Y41FΔchp1 = assay: Drug sensitivity serial dilution; format: cell-based, fission yeast Schizosaccharomyces pombe; details: 0 and 6 mM HU, 10-fold serial dilution
Outline: (§2)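 Strains were grown overnight in YEA broth (3% glucose, 0.5% yeast extract, 75 mg/l adenine) to mid-log phase and adjusted to 1 × 10^7 cells/ml. Five ten-fold serial dilutions were made, and 3 μl of each was spotted onto plates with 0 or 6 mM HU.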

Δchp1 = assay: Drug sensitivity serial dilution; format: cell-based, fission yeast Schizosaccharomyces pombe; details: 0 and 6 mM HU, 10-fold serial dilution
Outline: as §2

Y41FΔago1 = assay: Drug sensitivity serial dilution; format: cell-based, fission yeast Schizosaccharomyces pombe; details: 0 and 6 mM HU, 10-fold serial dilution
Outline: as §2

Δclr3 = assay: Drug sensitivity serial dilution; format: cell-based, fission yeast Schizosaccharomyces pombe; details: 0 and 6 mM HU, 10-fold serial dilution; compared with Δrik1, Δcid12, Δchp1
Outline: as §1

Δswi6 = assay: Drug sensitivity serial dilution; format: cell-based, fission yeast Schizosaccharomyces pombe; details: 0 and 6 mM HU, 10-fold serial dilution; compared with Δrik1, Δcid12, Δchp1
Outline: as §1

Δrik1 = assay: Drug sensitivity serial dilution; format: cell-based, fission yeast Schizosaccharomyces pombe; details: 0 and 6 mM HU, 10-fold serial dilution
Outline: as §1

GFP-tagged Chp1 = assay: Peptide pull-down from Chp1GFP whole cell extracts; format: binding, fission yeast Schizosaccharomyces pombe; details: western blot, n=3
[1] = molecular target: biotinylated histone H3 N-terminal peptide harbouring a phosphorylated Y41; assay: pull-down

Molecule: NC(=O)NO [HU, hydroxyurea]
- HU sensitivity (in words) (Δcid12): HU hypersensitivity
- HU sensitivity of double mutant relative to Δchp1 (in words) (Y41FΔchp1): strongly suppressed HU hypersensitivity
- HU sensitivity (in words) (Δchp1): HU hypersensitivity
- HU sensitivity of double mutant relative to Δago1 (in words) (Y41FΔago1): strongly suppressed HU hypersensitivity
- HU sensitivity (in words) (Δclr3): milder or no hypersensitivity
- HU sensitivity (in words) (Δswi6): milder or no hypersensitivity
- HU sensitivity (in words) (Δrik1): HU hypersensitivity

Molecule: AAPATGGVKKPH RY(p)RPGTVALR EIRRYQKSTE [Y41p]
- Chp1-GFP association, phosphorylated versus unmodified (Y41F) peptide (in words) (GFP-tagged Chp1): This observation was confirmed

- fold change against the unmodified (Y41F) peptide [1]: 2.62 fold
B1: Chp1, endogenous (natural protein)
chain: MVSVKPLPDIDSNEGETDADVYEVEDILADRVNKNGINEYYIKWAGYDWYDNTWEPEQNLFGAEKVLKKWKKRKKLIAKGLLEPFDAEDNEAKKMKREKEILRQQRQKRKSELTQLSQKVKEKFKKMRKKPARRIVTIANDEEEEDDQTMDEDAFERKSMQGELKERNLTDKTSTLSTSFGETSPDVNPFYLSEWPTVTDSILLSKSLSSDAIPLKNGEIKSTMLMPSDSDNSVPGIQNSNNLENTGAFVENANSPQSNTPLSTFRHSSPLSLSPVITSDNDVANSLFFSNSTPLPSSLKIKKEAPKLETHTILVSDNSGSLTKQDILSYFAFIKGNIEVFFLKSPKKDKVCNMAYIQFDSIEQAKLAYDKGHPSWHVTLVKGKISTDMEECKVSKSILKTTPSKKANARSVSFTQTTTDTLSESEKFASNVDLDENFDFNVNVTNEDAKQLKKSVIGSSWTTVNNDWNSVSKSDQTFENDGASKVVPAGNITLNSDNSLHHSISESEDLSSASTLSDYFRFVLRVGKSLYYAGELSFDISKLKAETEHQQLLRSLVSCKQVDVLRFVTSQYLEVFGTCLTKVLSGSLCIRSDVDMTHFKNILNRGNGAGIVLGSNYTLLLFTEDNNALMNLYDCQGQSNSPFWMVIFEPLESILVEWSAKNLRPKKPYHKSQSYLSYLLQLGHIDLHKIGAFQATQILIVSKQPSPEAEELEDTFREAAIPTFRGLEIPESLFLSQNVFVFLNVSLEDDFDQLQFLTLAKRKSCKFFLFGLSLPLKSPNDSHVGTDFKKNNEPLDKLTYSQYLRPMFPKGGVVSVTLSALIKTPRLLELISPFLEIKKDSWILILPPSIVDMVKSYFVTNNPDKSLLEIQNLLNTLQRYLTNPALKNVTLYQDWDIVIDDSADVSLASTLQLYQKKNYDKYRRFVLIHELKNELTPVNGLDIVDYDEFKETFMRAIGLK
